# Assay results published in ChEMBL document CHEMBL4325899, “Synthesis and photocytotoxic activity of [1,2,3]triazolo[4,5-h][1,6]naphthyridines and [1,3]oxazolo[5,4-h][1,6]naphthyridines” (Eur J Med Chem, 2019).
# How the values were obtained:
# [1] = Solubility of the compound in DMSO; assay type: physicochemical
# A-375 = test: Phototoxicity against human A375 cells preincubated for 5 mins followed by compound washout and subsequent UV irradiation at 1.5 J/cm2 for 5 mins measured after 72 hrs by MTT assay; assay type: functional, cell-based; settings: A-375, light or radiation study
# Procedure, shortened: (§1)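 Compounds were diluted in DMSO (0.5% final), applied in triplicate for 5 min, then washed out with PBS. After medium removal, cells were irradiated on ice for 5 min at 365 nm (1.5 J/cm²) and then kept 72 h at 37 °C. Viability was read by MTT at 540 nm and expressed relative to 0.5% DMSO controls given the same treatment. EC50 is the concentration killing 50%, as the mean ± SD of at least three experiments.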
# HT-29 = test: Phototoxicity against human HT-29 cells preincubated for 5 mins followed by compound washout and subsequent UV irradiation at 1.5 J/cm2 for 5 mins measured after 72 hrs by MTT assay; assay type: functional, cell-based; settings: HT-29, light or radiation study; procedure, shortened: as §1
# MCF7 = test: Phototoxicity against human MCF7 cells preincubated for 5 mins followed by compound washout and subsequent UV irradiation at 1.5 J/cm2 for 5 mins measured after 72 hrs by MTT assay; assay type: functional, cell-based; settings: MCF7, light or radiation study; procedure, shortened: as §1
# MCF-10A = test: Phototoxicity against human MCF10A cells preincubated for 5 mins followed by compound washout and subsequent UV irradiation at 1.5 J/cm2 for 5 mins measured after 72 hrs by MTT assay; assay type: cell-based; settings: light or radiation study; procedure, shortened: as §1
# [2] = Dark toxicity against human A375 cells preincubated for 5 mins followed by compound washout and measured after 72 hrs by MTT assay; assay type: cell-based, A-375
# Procedure, shortened: (§2)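 Cells were plated and allowed to attach overnight. Compounds were diluted in DMSO (0.5% final), with each concentration in triplicate, and applied for 5 min. Cells were then washed in PBS and given fresh medium. Without irradiation, cells were held 72 h at up to 50 μM. MTT (5 mg/mL stock) was added for 4 h, crystals were dissolved in SDS/HCl overnight, and absorbance was read at 540 nm. CC50 is the concentration killing 50% of cells, taken as the mean of at least three experiments.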
# [3] = Dark toxicity against human HT-29 cells preincubated for 5 mins followed by compound washout and measured after 72 hrs by MTT assay; assay type: cell-based; procedure, shortened: as §2
# [4] = Dark toxicity against human MCF7 cells preincubated for 5 mins followed by compound washout and measured after 72 hrs by MTT assay; assay type: cell-based; procedure, shortened: as §2
# [5] = Dark toxicity against human MCF10A cells preincubated for 5 mins followed by compound washout and measured after 72 hrs by MTT assay; assay type: cell-based, MCF-10A; procedure, shortened: as §2
SMILES,solubility [1],EC50 (A-375) [µM],EC50 (HT-29) [µM],EC50 (MCF7) [µM],EC50 (MCF-10A) [µM],CC50 at 72 h [2] [µM],CC50 at 72 h [3] [µM],CC50 at 72 h [4] [µM],CC50 at 72 h [5] [µM]
Cc1nc2oc(-c3ccccc3)nc2c2nc(-c3ccccc3)ccc12,Insoluble,–,–,–,–,–,–,–,–
COc1ccc(-c2nc3c(nc(C)c4ccc(-c5ccccc5OC)nc43)o2)cc1,Insoluble,–,–,–,–,–,–,–,–
COc1ccc(-c2ccc3c(C)nc4oc(-c5ccc(OC)cc5)nc4c3n2)cc1,Insoluble,–,–,–,–,–,–,–,–
COc1ccc(-c2nc3c(nc(C)c4ccc(=O)[nH]c43)o2)cc1,Insoluble,–,–,–,–,–,–,–,–
COc1ccc(-c2ccc3c(C)nc4oc(-c5cc(OC)c(OC)c(OC)c5)nc4c3n2)cc1,Insoluble,–,–,–,–,–,–,–,–
COc1ccc(-n2nnc3c4[nH]c(=O)ccc4c(C)nc32)cc1,Soluble,> 50,> 50,> 50,> 50,> 50,> 50,> 50,> 50
COc1ccc(-c2ccc3c(C)nc4c(nnn4-c4cc(OC)c(OC)c(OC)c4)c3n2)cc1,Insoluble,–,–,–,–,–,–,–,–
COc1ccc(-c2ccc3c(C)nc4oc(-c5ccccc5)nc4c3n2)cc1,Insoluble,–,–,–,–,–,–,–,–
COc1cc(-c2nc3c(nc(C)c4ccc(=O)[nH]c43)o2)cc(OC)c1OC,Insoluble,–,–,–,–,–,–,–,–
COc1cc(-n2nnc3c4nc(-c5ccccc5)ccc4c(C)nc32)cc(OC)c1OC,Soluble,> 50,> 50,> 50,> 50,> 50,> 50,> 50,> 50
COc1ccccc1-c1ccc2c(C)nc3c(nnn3-c3ccccc3)c2n1,Insoluble,–,–,–,–,–,–,–,–
COc1cc(-c2nc3c(nc(C)c4ccc(C)nc43)o2)cc(OC)c1OC,Soluble,> 50,> 50,> 50,> 50,> 50,> 50,> 50,> 50
Cc1nc2c(nnn2-c2ccccc2)c2[nH]c(=O)ccc12,Soluble,> 50,> 50,> 50,> 50,> 50,> 50,> 50,> 50
COc1cc(-n2nnc3c4nc(C)ccc4c(C)nc32)cc(OC)c1OC,Insoluble,–,–,–,–,–,–,–,–
COc1ccc(-n2nnc3c4nc(-c5ccccc5)ccc4c(C)nc32)cc1,Insoluble,–,–,–,–,–,–,–,–
COc1ccccc1-c1ccc2c(C)nc3c(nnn3-c3cc(OC)c(OC)c(OC)c3)c2n1,Soluble,> 50,> 50,> 50,> 50,> 50,> 50,> 50,> 50
Cc1ccc2c(C)nc3c(nnn3-c3ccccc3)c2n1,Soluble,> 50,> 50,> 50,> 50,> 50,> 50,> 50,> 50
COc1cc(-n2nnc3c4[nH]c(=O)ccc4c(C)nc32)cc(OC)c1OC,Insoluble,–,–,–,–,–,–,–,–
Cc1nc2c(nnn2-c2ccccc2)c2nc(-c3ccccc3)ccc12,Soluble,> 50,> 50,> 50,> 50,> 50,> 50,> 50,> 50
